The subject of one experiment is COLO 205. The experiment is described as follows: Cytotoxicity against human COLO205 cells after 24 hrs by MTT assay. The experiment is classed as functional, cell-based. The following applies: COLO 205, 24 h. The method in brief: (§1)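 Cells obtained from National Center for Cell Sciences, Pune, and grown in RPMI-1640 with 10% heat-inactivated FBS, penicillin/streptomycin and 2 mM glutamine at 37 °C, 5% CO₂. Seeded at 5 × 10³ cells/well and treated with or without compound at 1 and 10 for 24 h. MTT (5 mg/ml in PBS) was added for 2 h at 37 °C, then DMSO, and absorbance read at 570 nm. Triplicate wells per point; IC50 is 50% growth inhibition relative to untreated cells.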

A further experiment has as its system K562. In words: Cytotoxicity against human K562 cells after 24 hrs by MTT assay. Type of experiment: functional, cell-based. The following applies: K562, 24 h. The method in brief:
as §1

A further experiment deals with MDA-MB-231. The experiment is described as follows: Cytotoxicity against human MDA-MB-231 cells after 24 hrs by MTT assay. The experiment is classed as functional, cell-based. The following applies: MDA-MB-231, 24 h. The method in brief: as §1
Another experiment concerns IMR-32. The experiment is described as follows: Cytotoxicity against human IMR32 cells after 24 hrs by MTT assay. Type of experiment: functional, cell-based. The note with it: IMR-32, 24 h. The method in brief:
as §1

Experiment [1] deals with T1, NAD-dependent protein deacetylase sirtuin-1 (Homo sapiens) (UniProt Q96EB6).
T1 sequence (whole entry): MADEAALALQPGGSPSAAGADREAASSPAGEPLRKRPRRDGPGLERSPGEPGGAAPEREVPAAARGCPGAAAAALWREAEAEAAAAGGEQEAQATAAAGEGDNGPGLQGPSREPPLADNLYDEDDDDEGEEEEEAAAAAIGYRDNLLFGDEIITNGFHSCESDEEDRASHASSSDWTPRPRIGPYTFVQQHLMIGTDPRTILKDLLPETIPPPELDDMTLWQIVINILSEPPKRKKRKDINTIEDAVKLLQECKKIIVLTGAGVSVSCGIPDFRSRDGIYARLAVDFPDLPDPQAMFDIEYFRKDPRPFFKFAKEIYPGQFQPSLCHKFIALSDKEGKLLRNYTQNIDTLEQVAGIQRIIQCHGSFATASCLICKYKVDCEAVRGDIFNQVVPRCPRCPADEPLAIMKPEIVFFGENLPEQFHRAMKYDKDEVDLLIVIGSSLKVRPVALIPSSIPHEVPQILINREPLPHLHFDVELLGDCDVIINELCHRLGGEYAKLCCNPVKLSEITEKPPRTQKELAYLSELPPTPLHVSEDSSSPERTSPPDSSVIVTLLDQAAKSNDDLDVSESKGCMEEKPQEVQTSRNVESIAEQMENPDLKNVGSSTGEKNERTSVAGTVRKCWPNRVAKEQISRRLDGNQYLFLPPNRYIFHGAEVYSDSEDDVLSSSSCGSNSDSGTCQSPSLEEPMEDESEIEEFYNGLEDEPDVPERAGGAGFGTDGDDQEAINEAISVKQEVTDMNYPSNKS
In words: Inhibition of human N-terminally hexa-his-tagged SIRT1 expressed in Escherichia coli BL21 (DE3) at 10 uM after 15 mins by […]. The method in brief:
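Commercial SIRT1 fluorescence kit using bacterially purified human Sirt1, fluorophore-labelled substrate peptide (25) and NAD⁺ (25), with or without compound at 10, for 15 min at 37 °C. Stop solution was then added for 45 min at room temperature. Fluorescence read at Ex 360/Em 450 nm. The no-enzyme blank and the compound autofluorescence (no-enzyme) control were subtracted.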

SMILES strings stand for the structures. Bounds are passed on as bounds.

As for `O=c1oc2ccccc2c2nc3cc(Br)ccc3cc12`, the half-maximal inhibitory concentration (IC50) is 38 µM in the experiment with COLO 205, 23 µM in the experiment on K562, 19 µM in the experiment with MDA-MB-231 and 23 µM in the experiment with IMR-32.
Regarding `OCc1cc2ccccc2nc1-c1ccccc1O`, the half-maximal inhibitory concentration (IC50) was 40 µM in the experiment with COLO 205, 74 µM in the experiment on K562, above 100 µM with MDA-MB-231 and above 100 µM in the experiment with IMR-32.
In the case of `O=c1oc2ccccc2c2nc3ccc(Cl)cc3cc12`, the IC50 in the experiment with COLO 205 came out at 16 µM; with K562, 32 µM; in the experiment on MDA-MB-231, 14 µM; in the experiment with IMR-32 it was 46 µM.
With `NCc1cc2ccccc2nc1-c1ccccc1O`, the IC50 in the experiment on COLO 205 was 32 µM; with K562 it was 23 µM; with MDA-MB-231 it was 19 µM; with IMR-32 it was 46 µM. In experiment [1], this compound came in with an inhibition of 59%.
`NS(=O)(=O)c1cc(C(=O)O)cc([N+](=O)[O-])c1NCc1cc2ccccc2nc1-c1ccccc1O`: the 50% inhibitory concentration (IC50) in the experiment with COLO 205 worked out at 19 µM; with K562, 10 µM; in the experiment on MDA-MB-231, 8 µM; with IMR-32 it was 18 µM. Also, in experiment [1], the inhibition stood at 61%.
Consider `[N-]=[N+]=NCc1cc2ccccc2nc1-c1ccccc1O`, for which the half-inhibitory concentration (IC50) in the experiment on COLO 205 is 19 µM; with K562, 11 µM; with MDA-MB-231, 12 µM; in the experiment with IMR-32, 24 µM. In experiment [1], this compound returned an inhibition of 53%.
On the same counts, the results for `OCc1cc2cc(F)c(F)cc2nc1-c1ccccc1O` are above 100 µM, 12 µM, above 100 µM, 63 µM and 48%.
Turning to `OCc1cc2cc(Cl)ccc2nc1-c1ccccc1O`, the half-maximal inhibitory concentration (IC50) was 24 µM in the experiment on COLO 205, 11 µM in the experiment with K562, above 100 µM in the experiment with MDA-MB-231 and 65 µM with IMR-32.
Regarding `CS(=O)(=O)N(Cc1cn(Cc2cc3ccccc3nc2-c2ccccc2O)nn1)c1ccccc1I`, the half-maximal inhibitory concentration (IC50) in the experiment with COLO 205 came to 12 µM; in the experiment with K562, 13 µM; in the experiment on MDA-MB-231, 8 µM; with IMR-32 it was 38 µM. In addition, in experiment [1], the inhibition turned out to be 62%.
`COc1ccc2nc3c(cc2c1)c(=O)oc1ccccc13`: the IC50 turned out to be 41 µM in the experiment with COLO 205, 39 µM in the experiment on K562, 9 µM in the experiment on MDA-MB-231 and 36 µM with IMR-32.
In the case of `O=c1oc2ccccc2c2nc3cc(F)c(F)cc3cc12`, the half-maximal inhibitory concentration (IC50) in the experiment on COLO 205 was found to be 11 µM; in the experiment with K562, 41 µM; in the experiment on MDA-MB-231, 8 µM; in the experiment with IMR-32, 25 µM.
Regarding `Cc1ccc2nc(-c3ccccc3O)c(CO)cc2c1`, the half-inhibitory concentration (IC50) in the experiment on COLO 205 is above 100 µM; in the experiment on K562, 12 µM; with MDA-MB-231 it was above 100 µM; in the experiment with IMR-32, above 100 µM.
Turning to `O=c1oc2ccccc2c2nc3ccc(F)cc3cc12`, the 50% inhibitory concentration (IC50) in the experiment on COLO 205 turned out to be 17 µM; with K562, 37 µM; with MDA-MB-231 it was 11 µM; with IMR-32, 43 µM.
On the same counts, the results for `COc1ccc2c(c1)[nH]c1c(C)nccc12` [HARMINE] are 46 µM, 45 µM, 54 µM and 68 µM.
Regarding `Cc1ccc2nc3c(cc2c1)c(=O)oc1ccccc13`, the half-inhibitory concentration (IC50) was determined as 29 µM in the experiment on COLO 205, 23 µM in the experiment with K562, 12 µM with MDA-MB-231 and 33 µM in the experiment on IMR-32.
`O=c1oc2ccccc2c2nc3cc(F)ccc3cc12`: the half-maximal inhibitory concentration (IC50) in the experiment with COLO 205 turned out to be 21 µM; with K562, 35 µM; in the experiment with MDA-MB-231 it was 29 µM; in the experiment with IMR-32, 41 µM.
For `COc1cccc2cc3c(=O)oc4ccccc4c3nc12`, the IC50 in the experiment with COLO 205 amounted to 24 µM; in the experiment on K562, 35 µM; with MDA-MB-231, 16 µM; in the experiment on IMR-32, 46 µM.
For the compound `O=c1oc2ccccc2c2nc3ccccc3cc12`, the IC50 amounted to 18 µM with COLO 205, 43 µM with K562, 12 µM in the experiment on MDA-MB-231 and 28 µM in the experiment with IMR-32.
Turning to `O=c1oc2ccccc2c2nc3c(F)c(F)ccc3cc12`, the IC50 with COLO 205 worked out at 29 µM; in the experiment on K562, 28 µM; in the experiment on MDA-MB-231, 23 µM; with IMR-32, 36 µM. In experiment [1], the inhibition stood at 48%.
